Laboratory results: ChEMBL document CHEMBL1142321, “Selection of a respiratory syncytial virus fusion inhibitor clinical candidate. 2. Discovery of a morpholinopropylaminobenzimidazole derivative (TMC353121)” (J Med Chem, 2008)
Values after ≈ are worked out from the molar mass of the structure shown.

Key:
[1] = system: Respiratory syncytial virus; experiment: Inhibition of RSV by MTT assay; format: functional, organism-based; settings: human respiratory syncytial virus
In short: (§1)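 HeLaM epithelial-like cells infected with RSV with or without a range of compound concentrations; viability read by MTT after 1 week incubation. OD measured spectrophotometrically and pEC50 derived. Virus, cell and cytotoxicity controls on every plate, reference compounds in every test; runs failing control criteria rejected.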

[2] = Cytotoxicity against human HeLaM cells by MTT assay; format: functional, M-HeLa
[3] = system: Respiratory syncytial virus; experiment: Antiviral activity against RSV R2LO replication in HeLa cells; format: functional, organism-based; settings: for EC50: human respiratory syncytial virus, HeLa; in short: as §1
[4] = system: Respiratory syncytial virus; experiment: Antiviral activity against RSV R6LO replication in HeLa cells; format: functional, organism-based; settings: for EC50: human respiratory syncytial virus, HeLa; in short: as §1
[5] = system: Respiratory syncytial virus; experiment: Antiviral activity in RSV infected cotton rat model assessed as log reduction of viral titer at 0.25 mg/mL by aerosol administration 1 hr prior to viral challenge; format: functional
In short: (§2)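 Single aerosol from an ultrasonic nebulizer for 1 h, given 1 h before RSV challenge; dose stated as drug concentration in the nebulizer reservoir. BALF collected by lung flushing with physiological water 4 days after challenge. Virus titre measured by plaque titration; log reduction calculated against untreated control animals.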

[6] = system: Respiratory syncytial virus; experiment: Antiviral activity in RSV infected cotton rat model assessed as log reduction of viral titer at 1.25 mg/mL by aerosol administration 1 hr prior to viral challenge; format: functional; in short: as §2
[7] = system: Respiratory syncytial virus; experiment: Antiviral activity in RSV infected cotton rat model assessed as log reduction of viral titer at 5 mg/mL by aerosol administration 1 hr prior to viral challenge; format: functional; in short: as §2
[8] = system: Respiratory syncytial virus; experiment: Antiviral activity in RSV infected cotton rat model assessed as log reduction of viral titer at 20 mg/mL by aerosol administration 1 hr prior to viral challenge; format: functional; in short: as §2
[9] = system: Respiratory syncytial virus; experiment: Antiviral activity in RSV infected cotton rat model assessed as log reduction of viral titer at 10 mg/kg, iv after 24 hrs of viral challenge; format: functional
In short: (§3)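 Cotton rats received a single iv dose at set times before (minus) or after (plus) RSV challenge. Day 4 after challenge, lungs flushed with physiological water and BALF virus titre measured by plaque titration. Log reduction calculated against untreated controls.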

[10] = system: Respiratory syncytial virus; experiment: Antiviral activity in RSV infected cotton rat model assessed as log reduction of viral titer at 10 mg/kg, po 2 hrs prior to viral challenge; format: functional
In short: (§4)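 Cotton rats dosed once orally by gavage 2 h before RSV challenge. BALF obtained by lung lavage with physiological water 4 days after challenge, virus titred by plaque assay. Log reduction expressed versus untreated control animals.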

[11] = system: Respiratory syncytial virus; experiment: Antiviral activity in RSV infected cotton rat model assessed as log reduction of viral titer at 40 mg/kg, po 2 hrs prior to viral challenge; format: functional; in short: as §4
[12] = AUC (0 to infinity) in Sprague-Dawley rat plasma at 2 mg/kg, iv; format: ADME, organism-based; set-up: time infinity, dose 2 mg/kg, route intravenous
[13] = Plasma clearance in Sprague-Dawley rat at 2 mg/kg, iv; format: ADME, organism-based; set-up: dose 2 mg/kg, route intravenous
[14] = Volume of distribution in Sprague-Dawley rat plasma at 2 mg/kg, iv; format: ADME, organism-based; set-up: dose 2 mg/kg, route intravenous
[15] = Half life in Sprague-Dawley rat plasma at 2 mg/kg, iv; format: ADME, organism-based; set-up: dose 2 mg/kg, route intravenous
[16] = Cmax in Sprague-Dawley rat plasma at 10 mg/kg, po; format: ADME, organism-based; set-up: dose 10 mg/kg, route oral
[17] = AUC (0 to infinity) in Sprague-Dawley rat plasma at 10 mg/kg, po; format: ADME, organism-based; set-up: time infinity, dose 10 mg/kg, route oral
[18] = Absolute bioavailability in Sprague-Dawley rat plasma at 10 mg/kg, po; format: ADME, organism-based
[19] = Half life in Sprague-Dawley rat lung; format: ADME, organism-based
[20] = system: Respiratory syncytial virus; experiment: Antiviral activity against RSV LO replication in HeLa cells; format: functional, organism-based; in short: as §1
[21] = system: Respiratory syncytial virus; experiment: Antiviral activity against RSV Cl11 replication in HeLa cells; format: functional, organism-based; settings: for EC50: human respiratory syncytial virus, HeLa; in short: as §1
[22] = system: Respiratory syncytial virus; experiment: Antiviral activity against RSV CI57 replication in HeLa cells; format: functional, organism-based; settings: for EC50: human respiratory syncytial virus, HeLa; in short: as §1
[23] = system: Respiratory syncytial virus; experiment: Antiviral activity against RSV CI41 replication in HeLa cells; format: functional, organism-based; settings: for EC50: human respiratory syncytial virus, HeLa; in short: as §1
[24] = system: Respiratory syncytial virus; experiment: Antiviral activity against RSV CI42 replication in HeLa cells; format: functional, organism-based; settings: for EC50: human respiratory syncytial virus, HeLa; in short: as §1
[25] = system: Respiratory syncytial virus; experiment: Antiviral activity against RSV R1LO replication in HeLa cells; format: functional, organism-based; settings: for EC50: human respiratory syncytial virus, HeLa; in short: as §1
[26] = system: Respiratory syncytial virus; experiment: Antiviral activity in RSV infected cotton rat model assessed as log reduction of viral titer at 2 mg/kg, iv 5 mins prior to viral challenge; format: functional; in short: as §3
[27] = system: Respiratory syncytial virus; experiment: Antiviral activity in RSV infected cotton rat model assessed as log reduction of viral titer at 10 mg/kg, iv 96 hrs prior to viral challenge; format: functional; in short: as §3
[28] = system: Respiratory syncytial virus; experiment: Antiviral activity in RSV infected cotton rat model assessed as log reduction of viral titer at 10 mg/kg, iv 72 hrs prior to viral challenge; format: functional; in short: as §3
[29] = system: Respiratory syncytial virus; experiment: Antiviral activity in RSV infected cotton rat model assessed as log reduction of viral titer at 10 mg/kg, iv 48 hrs prior to viral challenge; format: functional; in short: as §3
[30] = system: Respiratory syncytial virus; experiment: Antiviral activity in RSV infected cotton rat model assessed as log reduction of viral titer at 10 mg/kg, iv 24 hrs prior to viral challenge; format: functional; in short: as §3
[31] = system: Respiratory syncytial virus; experiment: Antiviral activity in RSV infected cotton rat model assessed as log reduction of viral titer at 10 mg/kg, iv 4 hrs prior to viral challenge; format: functional; in short: as §3
[32] = system: Respiratory syncytial virus; experiment: Antiviral activity in RSV infected cotton rat model assessed as log reduction of viral titer at 10 mg/kg, iv 1 hrs prior to viral challenge; format: functional; in short: as §3
[33] = system: Respiratory syncytial virus; experiment: Antiviral activity in RSV infected cotton rat model assessed as log reduction of viral titer at 10 mg/kg, iv 5 mins prior to viral challenge; format: functional; in short: as §3
[34] = system: Respiratory syncytial virus; experiment: Antiviral activity in RSV infected cotton rat model assessed as log reduction of viral titer at 10 mg/kg, iv after 3 hrs of viral challenge; format: functional; in short: as §3

Cc1cccc(N(CCO)Cc2ccc3nc(NCCCN4CCOCC4)n(Cc4nc(C)ccc4O)c3c2)c1
EC50 [1]: 0.501 nM
pCC50 [2]: 5

Cc1ccc(O)c(Cn2c(NC3CCN(C)CC3)nc3ccc(C(O)c4ccccc4)cc32)n1 (stereo not drawn)
EC50 [1]: 158 nM
pCC50 [2]: <4

Cc1cc(C)cc(NCc2ccc3nc(NCC(O)CO)n(Cc4nc(C)ccc4O)c3c2)c1 (stereo not drawn)
EC50 [1]: 31.6 nM
pCC50 [2]: 4.3

Cc1cccc(C(=O)Nc2ccc3nc(NC4CCN(C)CC4)n(Cc4nc(C)ccc4O)c3c2)c1
EC50 [1]: 63.1 nM
pCC50 [2]: 4.3

Cc1ccc(CCCO)c(NCc2ccc3nc(NCCCN4CCOCC4)n(Cc4nc(C)ccc4O)c3c2)c1
pEC90 [3]: <4
EC50 ([3]; read-out: EC50): 280 ng/mL
EC50 ([3]; read-out: Log EC50 (converted)): 501 nM
pEC90 [4]: <6.7
EC50 ([4]; read-out: EC50): 0.04 ng/mL
EC50 ([4]; read-out: Log EC50 (converted)): 0.0794 nM
Activity [5]: 0.6
Activity [6]: 1
Activity [7]: 1.5
Activity [8]: 1.6
Activity [9]: 0.2
Activity [10]: 0.4
Activity [11]: 0.8
AUC(0-inf) [12]: 354 ng·h/mL
clearance [13]: 90 mL/min/kg
Vd [14]: 79.3 L/kg
half-life [15]: 10.3 h
Cmax [16]: 47.3 ng/mL
AUC(0-inf) [17]: 246 ng·h/mL
bioavailability [18]: 14%
pCC50 [2]: 5.1
CC50 ([2]; Homo sapiens, M-HeLa): 4440 ng/mL (≈ 7.94 µM)
half-life [19]: 25.1 h
pEC90 [20]: 9.6
EC50 ([20]; human respiratory syncytial virus, HeLa): 0.07 ng/mL (≈ 0.000125 µM)
pEC90 [21]: 10
EC50 ([21]; read-out: EC50): 0.03 ng/mL
EC50 ([21]; read-out: Log EC50 (converted)): 0.0501 nM
pEC90 [22]: 9.8
EC50 ([22]; read-out: EC50): 0.04 ng/mL
EC50 ([22]; read-out: Log EC50 (converted)): 0.0794 nM
pEC90 [23]: 10.1
EC50 ([23]; read-out: EC50): 0.02 ng/mL
EC50 ([23]; read-out: Log EC50 (converted)): 0.0316 nM
pEC90 [24]: 10.1
EC50 ([24]; read-out: EC50): 0.02 ng/mL
EC50 ([24]; read-out: Log EC50 (converted)): 0.0316 nM
pEC90 [25]: 7.5
EC50 ([25]; read-out: EC50): 7.03 ng/mL
EC50 ([25]; read-out: Log EC50 (converted)): 12.6 nM
Activity [26]: 0.4
Activity [27]: 0.2
Activity [28]: 0.4
Activity [29]: 0.3
Activity [30]: 0.5
Activity [31]: 0.9
Activity [32]: 0.9
Activity [33]: 1.2
Activity [34]: 0.5

Cc1ccc(O)c(Cn2c(NC3CCN(C)CC3)nc3ccc(CN(CCO)c4ccccc4)cc32)n1
EC50 [1]: 3.16 nM
pCC50 [2]: <4

Cc1ccc(O)c(Cn2c(NC3CCN(CCN)CC3)nc3c(C)cccc32)n1 [JNJ 2408068]
EC50 [1]: 0.251 nM
pCC50 [2]: <4

Cc1ccc(O)c(Cn2c(NCCCN3CCOCC3)nc3ccc(CNc4ccccc4CCCO)cc32)n1
EC50 [1]: 0.251 nM
pCC50 [2]: 4.9

Cc1cc(C)cc(N(CCO)Cc2ccc3nc(NC4CCN(C)CC4)n(Cc4nc(C)ccc4O)c3c2)c1
EC50 [1]: 0.398 nM
pCC50 [2]: 4.4

Cc1cc(C)cc(NCc2ccc3nc(NCCc4ccccc4)n(Cc4nc(C)ccc4O)c3c2)c1
EC50 [1]: > 100000 nM
pCC50 [2]: 4.4

Cc1cccc(CNc2ccc3nc(NC4CCN(C)CC4)n(Cc4nc(C)ccc4O)c3c2)c1
EC50 [1]: 15.8 nM
pCC50 [2]: 4.8

Cc1cccc(NCc2ccc3nc(NC4CCN(C)CC4)n(Cc4nc(C)ccc4O)c3c2)c1
EC50 [1]: 5.01 nM
pCC50 [2]: 4.7

Cc1cc(C)cc(NCc2ccc3nc(NCCCN4CCN(C)CC4)n(Cc4nc(C)ccc4O)c3c2)c1
EC50 [1]: 3.98 nM
pCC50 [2]: 5

Cc1cc(C)cc(N(CCO)Cc2ccc3nc(NCCCN4CCOCC4)n(Cc4nc(C)ccc4O)c3c2)c1
EC50 [1]: 0.501 nM
pCC50 [2]: 4.4
half-life [19]: 19.6 h

Cc1cccc(CCc2ccc3nc(NC4CCN(CCN)CC4)n(Cc4nc(C)ccc4O)c3c2)c1
EC50 [1]: 1 nM
pCC50 [2]: 4.9
